# ChEMBL document CHEMBL4359889 (Eur J Med Chem, 2019)
# Experiments:
# [1] = tested on: NCI-H2228; experiment: Cytotoxicity in human NCI-H2228 cells harboring EML4-fused ALK variant 3 incubated for 72 hrs by alamar blue reagent based assay; format: functional, cell-based; details: NCI-H2228, 72 h
# [2] = Biodistribution in nude mouse assessed as accumulation in brain tissue at 100 uCi, iv measured for 60 mins by PET imaging analysis; format: ADME, organism-based; details: in vivo, 1 h
# Procedure, shortened: (§1)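 Dynamic PET 0–10 min after injection under anesthesia, then 10-min static scans at 30 and 60 min. Regions of interest drawn on decay-corrected whole-body coronal images and converted to %ID/cc. Mean ± SD.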
# [3] = Biodistribution in nude mouse assessed as accumulation in muscle tissue at 100 uCi, iv measured for 60 mins by PET imaging analysis; format: ADME, organism-based; details: in vivo, 1 h; procedure, shortened: as §1
# [4] = Drug uptake in human NCI-H2228 cells harboring EML4-fused ALK variant 3 at 1 uCi incubated for 30 mins by radioactivity-based assay; format: ADME, cell-based; details: nci-h2228, 0.5 h
# Procedure, shortened: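 H2228 cells seeded at 10⁶ per well in RPMI-1640 with 10% FBS. Wells washed twice with ice-cold PBS, cells trypsinized 5 min at 37°C, then gamma counted. Uptake given as cpm per million cells, in triplicate.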
# [5] = Biodistribution in nude mouse assessed as accumulation in heart tissue at 100 uCi, iv measured for 30 mins by PET imaging analysis; format: ADME, organism-based; details: in vivo, 0.5 h; procedure, shortened: as §1
# [6] = Biodistribution in nude mouse assessed as accumulation in liver tissue at 100 uCi, iv measured for 60 mins by PET imaging analysis; format: ADME, organism-based; details: in vivo, 1 h; procedure, shortened: as §1
# [7] = Biodistribution in nude mouse assessed as accumulation in muscle tissue at 100 uCi, iv measured for 30 mins by PET imaging analysis; format: ADME, organism-based; details: in vivo, 0.5 h; procedure, shortened: as §1
# [8] = Lipophilicity, log D of the compound in octanol/pH 7.4 PBS vortex at 1 uCi for 5 mins and repeated for 4 times by gamma counter method; format: physicochemical; details: octanol/water, pH 7.4, 5 min
# Procedure, shortened: (§2)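 Vortexed 5 min, repeated four times, then centrifuged 2×5 min at 4000 rpm, 4°C. Value taken from the ratio of octanol to aqueous activity.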
# [9] = Biodistribution in nude mouse assessed as accumulation in kidney tissue at 100 uCi, iv measured for 10 mins by PET imaging analysis; format: ADME, organism-based; details: in vivo; procedure, shortened: as §1
# [10] = Biodistribution in nude mouse assessed as accumulation in kidney tissue at 100 uCi, iv measured for 5 mins by PET imaging analysis; format: ADME, organism-based; details: in vivo; procedure, shortened: as §1
# [11] = Biodistribution in nude mouse assessed as accumulation in kidney tissue at 100 uCi, iv measured for 60 mins by PET imaging analysis; format: ADME, organism-based; details: in vivo, 1 h; procedure, shortened: as §1
# [12] = Biodistribution in nude mouse assessed as accumulation in liver tissue at 100 uCi, iv measured for 10 mins by PET imaging analysis; format: ADME, organism-based; details: in vivo; procedure, shortened: as §1
# [13] = Biodistribution in nude mouse assessed as accumulation in brain tissue at 100 uCi, iv measured for 30 mins by PET imaging analysis; format: ADME, organism-based; details: in vivo, 0.5 h; procedure, shortened: as §1
# [14] = Biodistribution in nude mouse assessed as accumulation in kidney tissue at 100 uCi, iv measured for 30 mins by PET imaging analysis; format: ADME, organism-based; details: in vivo, 0.5 h; procedure, shortened: as §1
# [15] = Octanol/water partition coefficient, logP of compound at 1 uCi vortex for 5 mins and repeated for 4 times by gamma counter method; format: physicochemical; procedure, shortened: as §2
# [16] = Biodistribution in nude mouse assessed as accumulation in brain tissue at 100 uCi, iv measured for 5 mins by PET imaging analysis; format: ADME, organism-based; details: in vivo; procedure, shortened: as §1
# [17] = Biodistribution in nude mouse assessed as accumulation in brain tissue at 100 uCi, iv measured for 10 mins by PET imaging analysis; format: ADME, organism-based; details: in vivo; procedure, shortened: as §1
# [18] = Biodistribution in nude mouse assessed as accumulation in muscle tissue at 100 uCi, iv measured for 5 mins by PET imaging analysis; format: ADME, organism-based; details: in vivo; procedure, shortened: as §1
# [19] = Biodistribution in nude mouse assessed as accumulation in heart tissue at 100 uCi, iv measured for 10 mins by PET imaging analysis; format: ADME, organism-based; details: in vivo; procedure, shortened: as §1
# [20] = Biodistribution in nude mouse assessed as accumulation in heart tissue at 100 uCi, iv measured for 5 mins by PET imaging analysis; format: ADME, organism-based; details: in vivo; procedure, shortened: as §1
# [21] = Biodistribution in nude mouse assessed as accumulation in liver tissue at 100 uCi, iv measured for 5 mins by PET imaging analysis; format: ADME, organism-based; details: in vivo; procedure, shortened: as §1
# [22] = Biodistribution in nude mouse assessed as accumulation in muscle tissue at 100 uCi, iv measured for 10 mins by PET imaging analysis; format: ADME, organism-based; details: in vivo; procedure, shortened: as §1
# [23] = Biodistribution in nude mouse assessed as accumulation in liver tissue at 100 uCi, iv measured for 30 mins by PET imaging analysis; format: ADME, organism-based; details: in vivo, 0.5 h; procedure, shortened: as §1
# [24] = Biodistribution in nude mouse assessed as accumulation in heart tissue at 100 uCi, iv measured for 60 mins by PET imaging analysis; format: ADME, organism-based; details: in vivo, 1 h; procedure, shortened: as §1
# [25] = tested on: NCI-H441; experiment: Cytotoxicity in human H441 cells incubated for 72 hrs by alamar blue reagent based assay; format: cell-based
# Procedure, shortened: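 Cells seeded at 8,000 per well in RPMI-1640 with 10% FBS, dosed next day across a concentration range for 72 h. Alamar Blue (1:10, in phenol red-free RPMI with 10% FBS) added for 4 h, fluorescence read at ex 530/em 580 nm. IC50 from curve fit; triplicate in three independent sets, mean ± SD.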
# [26] = Drug uptake in human H441 cells at 1 uCi incubated for 30 mins by radioactivity-based assay; format: ADME, cell-based; details: nci-h441, 0.5 h
# Procedure, shortened: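 Medium removed, two ice-cold PBS washes, trypsinised 5 min at 37°C, gamma counted. Uptake expressed as counts per minute per million cells; triplicate.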
compound,measurement,setting,value
C[C@@H](Oc1cc(-c2cnn(C3CCN(CCF)CC3)c2)cnc1N)c1c(Cl)ccc(F)c1Cl,IC50,[1],7.5 µM
C[C@@H](Oc1cc(-c2cnn(C3CCN(CC[18F])CC3)c2)cnc1N)c1c(Cl)ccc(F)c1Cl,Drug uptake,[2],1.8 %ID/cc
same,Drug uptake,[3],1.2 %ID/cc
same,Drug uptake,[4],Active
Cc1cc(Nc2ncc(Cl)c(Nc3ccccc3S(=O)(=O)C(C)C)n2)c(OC(C)C)cc1C1CCN(CCF)CC1,IC50,[1],24.2 µM
Cc1cc(Nc2ncc(Cl)c(Nc3ccccc3S(=O)(=O)C(C)C)n2)c(OC(C)C)cc1C1CCN(CC[18F])CC1,Drug uptake,[5],3.1 %ID/cc
same,Drug uptake,[6],6.4 %ID/cc
same,Drug uptake,[7],2.4 %ID/cc
same,logD,[8],1.51
same,Drug uptake,[9],18.2 %ID/cc
same,Drug uptake,[2],4 %ID/cc
same,Drug uptake,[10],20.2 %ID/cc
same,Drug uptake,[3],2.1 %ID/cc
same,Drug uptake,[11],5.7 %ID/cc
same,Drug uptake,[12],17.9 %ID/cc
same,Drug uptake,[13],4.6 %ID/cc
same,Drug uptake,[14],7.2 %ID/cc
same,logP,[15],0.97
same,Drug uptake,[16],6.6 %ID/cc
same,Drug uptake,[17],6.5 %ID/cc
same,Drug uptake,[18],3.6 %ID/cc
same,Drug uptake,[4],Active
same,Drug uptake,[19],7 %ID/cc
same,Drug uptake,[20],9.1 %ID/cc
same,Drug uptake,[21],16.8 %ID/cc
same,Drug uptake,[22],3.9 %ID/cc
same,Drug uptake,[23],9.5 %ID/cc
same,Drug uptake,[24],2.6 %ID/cc
CCc1cc2c(cc1N1CCC(N3CCOCC3)CC1)C(C)(C)c1[nH]c3cc(C#N)ccc3c1C2=O [ALECTINIB],IC50,[25],Non-Toxic
CCc1cc2c(cc1N1CCC(N3CCOCC3)CC1)C(C)(C)c1c(c3ccc(C#N)cc3n1CCF)C2=O,IC50,[25],Non-Toxic
same,IC50,[1],0.01 µM
CCc1cc2c(cc1N1CCC(N3CCOCC3)CC1)C(C)(C)c1c(c3ccc(C#N)cc3n1CC[18F])C2=O,Drug uptake,[26],Active
